Series [1] addresses Voltage-gated inwardly rectifying potassium channel KCNH2 (Homo sapiens, UniProt Q12809). Put plainly: Inhibition of human ERG expressed in HEK cells by patch-clamp assay. It is filed as cell-based. The note with it: hek293. In general terms: The patch-clamp technique gives a direct electrical read-out from membranes.
In series [2] the test system is Liver microsome. Put plainly: Metabolic stability assay in rat liver microsomes assessed as parent drug disappearance at 1 uM after 20 mins by HPLC and mass spectrometry method. It is filed as ADME. Background: Liver microsomes are a subcellular fraction often used to study metabolism.
In a further series the target is Cytochrome P450 2D6 (Homo sapiens, UniProt P10635). Put plainly: Inhibition of CYP2D6 in human liver microsomes assessed as reduction in dextromethorphan-O demethylation. It is filed as ADME.
Cytochrome P450 2D6, sequence (P10635 whole entry): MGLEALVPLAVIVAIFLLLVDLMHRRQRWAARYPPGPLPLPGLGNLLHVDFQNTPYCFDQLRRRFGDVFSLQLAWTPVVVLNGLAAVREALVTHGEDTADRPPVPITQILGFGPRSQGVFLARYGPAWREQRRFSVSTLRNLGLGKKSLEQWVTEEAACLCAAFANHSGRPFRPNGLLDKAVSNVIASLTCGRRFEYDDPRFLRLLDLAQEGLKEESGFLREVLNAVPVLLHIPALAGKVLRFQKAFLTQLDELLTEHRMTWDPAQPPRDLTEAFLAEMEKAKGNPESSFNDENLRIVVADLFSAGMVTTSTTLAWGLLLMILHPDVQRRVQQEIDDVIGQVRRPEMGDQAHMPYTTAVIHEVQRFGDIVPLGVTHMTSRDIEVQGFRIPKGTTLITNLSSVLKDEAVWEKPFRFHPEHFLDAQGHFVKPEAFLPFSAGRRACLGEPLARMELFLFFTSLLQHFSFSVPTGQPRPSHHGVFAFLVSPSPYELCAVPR
For series [3], the target named is T1, Cytochrome P450 3A4 (Homo sapiens, UniProt P08684). Put plainly: Inhibition of CYP3A4 in human liver microsomes assessed as reduction in testosterone 6beta-hydroxylation. It is filed as ADME.
T1 sequence (P08684 whole entry): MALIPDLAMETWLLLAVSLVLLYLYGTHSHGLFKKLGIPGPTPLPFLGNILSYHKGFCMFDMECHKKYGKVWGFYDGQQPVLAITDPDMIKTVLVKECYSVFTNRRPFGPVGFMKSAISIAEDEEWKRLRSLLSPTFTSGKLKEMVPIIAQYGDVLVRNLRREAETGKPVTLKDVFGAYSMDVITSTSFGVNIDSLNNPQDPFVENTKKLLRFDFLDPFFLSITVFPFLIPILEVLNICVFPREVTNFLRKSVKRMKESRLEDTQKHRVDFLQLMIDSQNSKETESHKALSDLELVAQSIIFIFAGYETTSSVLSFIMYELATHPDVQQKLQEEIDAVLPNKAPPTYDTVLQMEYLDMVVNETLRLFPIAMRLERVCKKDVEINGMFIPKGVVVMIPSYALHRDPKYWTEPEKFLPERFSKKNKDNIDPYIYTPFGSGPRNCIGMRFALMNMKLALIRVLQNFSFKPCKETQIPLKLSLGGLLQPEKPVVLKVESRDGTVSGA
The target in series [4] is T1, Cytochrome P450 3A4. Put plainly: Inhibition of CYP3A4 in human liver microsomes assessed as reduction in midazolam 1'-hydroxylation. It is filed as ADME.
Series [5] can be described thus: Solubility in basic pH. It is filed as physicochemical.
Series [6] has as its system Liver microsome. Put plainly: Metabolic stability assay in human liver microsomes assessed as parent drug disappearance at 1 uM after 20 mins by HPLC and mass spectrometry method. It is filed as ADME.
In the next series the target is Cytochrome P450 2C9 (Homo sapiens, UniProt P11712). Put plainly: Inhibition of CYP2C9 in human liver microsomes assessed as reduction in diclofenac 4'-hydroxylation. It is filed as ADME.
Cytochrome P450 2C9, sequence (P11712 whole entry): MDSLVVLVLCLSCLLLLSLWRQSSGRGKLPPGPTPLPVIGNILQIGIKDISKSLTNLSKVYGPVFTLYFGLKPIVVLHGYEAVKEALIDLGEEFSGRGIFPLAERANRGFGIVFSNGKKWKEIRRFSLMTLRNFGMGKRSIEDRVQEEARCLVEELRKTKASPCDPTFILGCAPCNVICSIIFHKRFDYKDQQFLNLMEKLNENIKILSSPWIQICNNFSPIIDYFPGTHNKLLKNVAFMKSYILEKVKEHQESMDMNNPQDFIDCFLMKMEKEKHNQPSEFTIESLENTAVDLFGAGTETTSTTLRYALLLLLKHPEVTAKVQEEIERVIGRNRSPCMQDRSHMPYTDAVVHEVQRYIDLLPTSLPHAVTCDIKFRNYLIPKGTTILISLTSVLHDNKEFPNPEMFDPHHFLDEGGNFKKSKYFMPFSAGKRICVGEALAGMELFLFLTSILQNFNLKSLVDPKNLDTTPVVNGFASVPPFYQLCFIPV
Series [7] can be described thus: Solubility in neutral pH. It is filed as physicochemical.
The subject of series [8] is Platelet. Put plainly: Inhibition of ADP-induced platelet aggregation in human platelet rich plasma assessed as remaining activity at 500 nM by in-vitro light transmission aggregometry assay. It is filed as functional. The essentials:
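Light transmission aggregometry in human platelet-rich plasma; compound incubated, aggregation triggered with 3 µM ADP; remaining activity (RA) recorded at a single compound level (1000, 500 or 100 nM).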

A further series concerns the target P2Y purinoceptor 12 (Homo sapiens, UniProt Q9H244). Put plainly: Displacement of [3H]-2-methyl-thio-adenosine 5'-diphosphate from human recombinant P2Y12 expressed in CHO cell membranes by scintillation counting method. The essentials: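 CHO cells expressing recombinant P2Y₁₂ receptors, incubated with tritium-labeled 2-methyl-thio-adenosine 5'-diphosphate plus test compound; IC₅₀ from displacement curves, each point in triplicate; reference compound run with every compound set, and set re-analyzed if its IC₅₀ fell outside pre-set 95% confidence interval.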

Series [9] is described as follows: Potency shift, ratio of IC50 for inhibition of ADP-induced platelet aggregation in human platelet rich plasma to IC50 for displacement of [3H]-2-methyl-thio-adenosine 5'-diphosphate from human recombinant P2Y12 expressed in CHO cell membranes. For orientation: In a radioligand displacement assay an active substance lowers the binding of a labelled ligand.
Series [10] relates to Platelet. Put plainly: Inhibition of ADP-induced platelet aggregation in human platelet rich plasma by in-vitro light transmission aggregometry assay. It is filed as functional. To be noted: Homo sapiens, Platelet, Plasma. The essentials: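 Human platelet-rich plasma incubated with compound, aggregation induced by 3 µM ADP and read by light transmission aggregometry; IC₅₀ derived from concentration–response curve.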

Voltage-gated inwardly rectifying potassium channel KCNH2, sequence (Q12809 whole entry): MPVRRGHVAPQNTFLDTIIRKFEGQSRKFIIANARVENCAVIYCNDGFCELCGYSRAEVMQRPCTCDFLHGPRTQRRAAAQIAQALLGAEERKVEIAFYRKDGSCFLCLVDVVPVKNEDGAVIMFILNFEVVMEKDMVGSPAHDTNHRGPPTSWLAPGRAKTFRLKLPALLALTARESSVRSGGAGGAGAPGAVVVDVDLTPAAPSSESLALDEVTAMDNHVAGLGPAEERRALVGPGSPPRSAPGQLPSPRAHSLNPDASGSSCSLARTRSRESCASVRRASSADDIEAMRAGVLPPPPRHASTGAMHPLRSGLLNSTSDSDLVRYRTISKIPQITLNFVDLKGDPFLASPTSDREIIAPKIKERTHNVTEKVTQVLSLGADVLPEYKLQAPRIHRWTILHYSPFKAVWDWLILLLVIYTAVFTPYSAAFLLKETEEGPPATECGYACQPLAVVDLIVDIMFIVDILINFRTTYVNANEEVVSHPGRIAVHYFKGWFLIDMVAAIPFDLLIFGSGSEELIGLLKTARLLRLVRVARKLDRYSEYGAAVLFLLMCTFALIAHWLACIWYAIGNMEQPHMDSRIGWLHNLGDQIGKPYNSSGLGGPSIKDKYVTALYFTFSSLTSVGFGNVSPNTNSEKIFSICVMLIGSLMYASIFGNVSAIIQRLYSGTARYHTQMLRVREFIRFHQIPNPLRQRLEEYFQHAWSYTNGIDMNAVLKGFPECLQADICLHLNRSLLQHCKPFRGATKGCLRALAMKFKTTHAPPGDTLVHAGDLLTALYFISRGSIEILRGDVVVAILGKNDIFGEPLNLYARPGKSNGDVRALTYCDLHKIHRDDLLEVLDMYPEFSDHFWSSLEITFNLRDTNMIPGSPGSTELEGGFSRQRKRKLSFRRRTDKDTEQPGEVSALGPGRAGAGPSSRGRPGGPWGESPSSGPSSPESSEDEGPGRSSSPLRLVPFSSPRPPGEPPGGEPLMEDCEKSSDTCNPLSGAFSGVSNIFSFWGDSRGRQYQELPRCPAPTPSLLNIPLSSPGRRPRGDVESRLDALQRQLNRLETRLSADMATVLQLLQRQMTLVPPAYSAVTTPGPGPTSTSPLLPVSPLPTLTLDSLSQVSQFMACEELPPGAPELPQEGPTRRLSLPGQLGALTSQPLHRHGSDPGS
P2Y purinoceptor 12, sequence (Q9H244 whole entry): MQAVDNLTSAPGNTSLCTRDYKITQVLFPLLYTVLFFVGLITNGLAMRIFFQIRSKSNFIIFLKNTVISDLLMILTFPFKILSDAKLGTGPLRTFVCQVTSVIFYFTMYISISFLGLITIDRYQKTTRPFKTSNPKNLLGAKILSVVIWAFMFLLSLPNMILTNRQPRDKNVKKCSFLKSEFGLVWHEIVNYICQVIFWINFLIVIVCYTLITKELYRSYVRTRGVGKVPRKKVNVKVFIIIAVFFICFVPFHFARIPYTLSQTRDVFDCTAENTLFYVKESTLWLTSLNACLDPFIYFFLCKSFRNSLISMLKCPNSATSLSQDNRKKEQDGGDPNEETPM

As for `CCOC(=O)N1CCN(C(=O)[C@H](CCC(=O)O)NC(=O)c2cc(N[C@H]3CC[C@H](O)CC3)nc(-c3ccccc3)n2)CC1`, the “inhibition (INH)” value (in series [1]; at Cytochrome P450 2D6; on Cytochrome P450 3A4 [3]; at Cytochrome P450 3A4 [4]; at Cytochrome P450 2C9) was “Not Active” in each case. For the same compound, the Stability entry in the series on Liver microsome [2] and with Liver microsome [6] was “Stable” in each case. Also, the solubility entry in [5] and in series [7] was “soluble” in each case. In addition, in the series on Platelet [8], the Activity was 30%.

With `CCOC(=O)N1CCN(C(=O)[C@H](CCC(=O)O)NC(=O)c2cc(NCCCO)nc(-c3ccccc3)n2)CC1`, the “inhibition (INH)” value (in series [1]; at Cytochrome P450 2D6; on Cytochrome P450 3A4 [3]; on Cytochrome P450 3A4 [4]; at Cytochrome P450 2C9) was “Not Active” throughout. The Stability result in the series with Liver microsome [2] and in the series on Liver microsome [6] was “Stable” in each case. In addition, the IC50 on P2Y purinoceptor 12 was 279 nM. The solubility entry in [5] and in [7] was “soluble” each time. Also, the Activity in the series with Platelet [8] is given as 30%.

As to `CCCCOC(=O)N1CCN(C(=O)[C@H](CCC(=O)O)NC(=O)c2cc([C@H]3C[C@H]3COC)nc(-c3ccccc3)n2)CC1` (racemic), the “inhibition (INH)” value (in series [1]; on Cytochrome P450 2D6; on Cytochrome P450 3A4 [3]; at Cytochrome P450 3A4 [4]; on Cytochrome P450 2C9) was “Not Active” in each case. Moreover, the Stability entry with Liver microsome [2] and with Liver microsome [6] was “Stable” throughout. Also, in [9], the “Ratio IC50” value is 32. The concentration for half-maximal inhibition (IC50) on P2Y purinoceptor 12 is 9 nM; in the series with Platelet [10], 287 nM. Also, the solubility result in series [5] and in series [7] was “soluble” in each case.

Take `CCOC(=O)N1CCN(C(=O)[C@H](CCC(=O)O)NC(=O)c2cc(NC(C)C)nc(-c3ccccc3)n2)CC1`: the “inhibition (INH)” value (in series [1]; at Cytochrome P450 2D6; on Cytochrome P450 3A4 [3]; at Cytochrome P450 3A4 [4]; at Cytochrome P450 2C9) was “Not Active” in each case. The Stability entry in the series with Liver microsome [2] and with Liver microsome [6] was “Stable” throughout. Also, the “Ratio IC50” value in series [9] turned out to be 7.6. Further, the IC50 on P2Y purinoceptor 12 worked out at 95.5 nM; with Platelet [10], 724 nM. Besides, the solubility result in series [5] and in [7] was “soluble” throughout.

With `CCOC(=O)N1CCN(C(=O)[C@H](CCC(=O)O)NC(=O)c2cc(CN3CCCCC3)nc(-c3ccccc3)n2)CC1`, the “inhibition (INH)” value (in series [1]; at Cytochrome P450 2D6; at Cytochrome P450 3A4 [3]; on Cytochrome P450 3A4 [4]; on Cytochrome P450 2C9) was “Not Active” each time. Further, the Stability entry in the series with Liver microsome [2] and in the series with Liver microsome [6] was “Stable” in each case. In addition, the IC50 on P2Y purinoceptor 12 was found to be 533 nM. Also, the solubility result in [5] and in series [7] was “soluble” throughout.

For `CCCCOC(=O)N1CCN(C(=O)[C@H](CCC(=O)O)NC(=O)c2cc([C@H]3C[C@@H]3COC)nc(-c3ccccc3)n2)CC1` (racemic), the “inhibition (INH)” value (in series [1]; at Cytochrome P450 2D6; at Cytochrome P450 3A4 [3]; on Cytochrome P450 3A4 [4]; at Cytochrome P450 2C9) was “Not Active” in each case. Besides, the Stability result with Liver microsome [2] and with Liver microsome [6] was “Stable” in each case. Further, the “Ratio IC50” value in series [9] was 7. The IC50 stood at 3 nM on P2Y purinoceptor 12 and 21 nM with Platelet [10]. Besides, the solubility entry in [5] and in series [7] was “soluble” in each case.

As to `CCOC(=O)N1CCN(C(=O)[C@H](CCC(=O)O)NC(=O)c2cc(-n3cc(C)cn3)nc(-c3ccccc3)n2)CC1`, the “inhibition (INH)” value (in series [1]; at Cytochrome P450 2D6; on Cytochrome P450 3A4 [3]; at Cytochrome P450 3A4 [4]; at Cytochrome P450 2C9) was “Not Active” in each case. In addition, the Stability entry in the series with Liver microsome [2] and in the series on Liver microsome [6] was “Stable” in each case. In addition, in series [9], the “Ratio IC50” value stood at 12. In addition, the IC50 at P2Y purinoceptor 12 amounted to 27 nM; in the series with Platelet [10], 318 nM. The solubility entry in series [5] and in series [7] was “soluble” in each case. The Activity with Platelet [8] is reported as 30%.

For the compound `CCOC(=O)N1CCN(C(=O)[C@H](CCC(=O)O)NC(=O)c2cc(NS(=O)(=O)c3ccccc3)nc(-c3ccccc3)n2)CC1`, the “inhibition (INH)” value (in series [1]; at Cytochrome P450 2D6; at Cytochrome P450 3A4 [3]; on Cytochrome P450 3A4 [4]; at Cytochrome P450 2C9) was “Not Active” throughout. Also, the Stability result with Liver microsome [2] and in the series on Liver microsome [6] was “Stable” in each case. At P2Y purinoceptor 12, the half-maximal inhibitory concentration (IC50) was determined as 266 nM. The solubility result in [5] and in series [7] was “soluble” throughout.

Turning to `CCOC(=O)N1CCN(C(=O)[C@H](CCC(=O)O)NC(=O)c2cc(NCCN(C)C)nc(-c3ccccc3)n2)CC1`, the “inhibition (INH)” value (in series [1]; at Cytochrome P450 2D6; on Cytochrome P450 3A4 [3]; on Cytochrome P450 3A4 [4]; at Cytochrome P450 2C9) was “Not Active” each time. Also, the Stability entry with Liver microsome [2] and with Liver microsome [6] was “Stable” throughout. Besides, the IC50 at P2Y purinoceptor 12 turned out to be 2780 nM. The solubility entry in series [5] and in series [7] was “soluble” each time.

As to `CCOC(=O)N1CCN(C(=O)[C@H](CCC(=O)O)NC(=O)c2cc(CN3CCOCC3)nc(-c3ccccc3)n2)CC1`, the “inhibition (INH)” value (in series [1]; on Cytochrome P450 2D6; on Cytochrome P450 3A4 [3]; on Cytochrome P450 3A4 [4]; on Cytochrome P450 2C9) was “Not Active” throughout. The Stability entry in the series on Liver microsome [2] and in the series with Liver microsome [6] was “Stable” throughout. Moreover, on P2Y purinoceptor 12, the IC50 was 428 nM. Besides, the solubility entry in series [5] and in series [7] was “soluble” throughout.

As for `CCOC(=O)N1CCN(C(=O)[C@H](CCC(=O)O)NC(=O)c2cc(N3CCCCC3)nc(-c3ccccc3)n2)CC1`, the “inhibition (INH)” value (in series [1]; on Cytochrome P450 2D6; at Cytochrome P450 3A4 [3]; on Cytochrome P450 3A4 [4]; on Cytochrome P450 2C9) was “Not Active” throughout. Moreover, the Stability result in the series on Liver microsome [2] and in the series with Liver microsome [6] was “Stable” in each case. For the same compound, the IC50 on P2Y purinoceptor 12 came to 201 nM. Further, the solubility entry in series [5] and in series [7] was “soluble” throughout. For the same compound, in the series with Platelet [8], the Activity was found to be 30%.

For the compound `CCOC(=O)N1CCN(C(=O)[C@H](CCC(=O)O)NC(=O)c2cc(N3CCCCC3CN(C)C)nc(-c3ccccc3)n2)CC1` (stereo partly drawn), the “inhibition (INH)” value (in series [1]; on Cytochrome P450 2D6; on Cytochrome P450 3A4 [3]; at Cytochrome P450 3A4 [4]; at Cytochrome P450 2C9) was “Not Active” throughout. In addition, the Stability entry in the series with Liver microsome [2] and with Liver microsome [6] was “Stable” in each case. For the same compound, the 50% inhibitory concentration (IC50) on P2Y purinoceptor 12 is 291 nM. Further, the solubility entry in series [5] and in series [7] was “soluble” in each case. Besides, in the series with Platelet [8], the Activity is 30%.

In the case of `CCOC(=O)N1CCN(C(=O)[C@H](CCC(=O)O)NC(=O)c2cc(NCCN3CCOCC3)nc(-c3ccccc3)n2)CC1`, the “inhibition (INH)” value (in [1]; at Cytochrome P450 2D6; at Cytochrome P450 3A4 [3]; on Cytochrome P450 3A4 [4]; on Cytochrome P450 2C9) was “Not Active” throughout. Moreover, the Stability result with Liver microsome [2] and in the series with Liver microsome [6] was “Stable” throughout. In addition, at P2Y purinoceptor 12, the IC50 was determined as 257 nM. Moreover, the solubility result in [5] and in series [7] was “soluble” each time. Moreover, the Activity in the series with Platelet [8] is 30%.

A word on the IC50: it is the concentration that gives 50% inhibition.

(Values after ChEMBL document CHEMBL3351863, “Optimization of 2-phenyl-pyrimidine-4-carboxamides towards potent, orally bioavailable and selective P2Y(12) antagonists for inhibition of platelet aggregation” (Bioorg Med Chem Lett, 2014).)
